Test results reported in ChEMBL document CHEMBL1121632, “Oxime and dithiolane derivatives of 5-formyl-2'-deoxyuridine and their 5'-phosphates: antiviral effects and thymidylate synthetase inhibition” (J Med Chem, 1980).
Values after ≈ are worked out from the molar mass of the structure shown.

Experiments:
[1] = Concentration required to reduce HSV-1 F virus induced cytogenicity in primary rabbit kidney (PRK); format: functional; settings: Oryctolagus cuniculus; read-out: ID50 (the source's name)
[2] = Concentration required to reduce HSV-1 KOS virus induced cytogenicity in primary rabbit kidney (PRK); format: functional; settings: Oryctolagus cuniculus; read-out: ID50 (the source's name)
[3] = Concentration required to reduce HSV-1 McIntyre virus induced cytogenicity in primary rabbit kidney (PRK); format: functional; settings: Oryctolagus cuniculus, read-out: ID50 (the source's name)
[4] = Concentration required to reduce HSV-2 Lyons virus induced cytogenicity in primary rabbit kidney (PRK); format: functional; settings: Oryctolagus cuniculus; read-out: ID50 (the source's name)
[5] = Concentration required to reduce HV2 196 virus induced cytogenicity in primary rabbit kidney (PRK); format: functional; settings: Oryctolagus cuniculus; read-out: ID50 (the source's name)
[6] = Concentration required to reduce [1,2-H]dUrd incorporation into DNA in primary rabbit kidney (PRK); format: functional; settings: Oryctolagus cuniculus; read-out: ID50 (the source's name)
Summary of the method: (§1)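 PRK cell cultures (10^5 cells per well) were pulsed with 2'-deoxy[1',2'-3H]uridine (42 Ci/mmol) at 0.25 μCi, or 6 pmol, per well. Compound concentration cutting label incorporation into cellular DNA by 50% was taken as ID50.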

[7] = Concentration required to reduce [Me-H]dThd incorporation into DNA in primary rabbit kidney (PRK); format: functional; settings: Oryctolagus cuniculus, read-out: ID50 (the source's name)
Summary of the method: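 [methyl-3H]dThd incorporation into DNA of primary rabbit kidney cell cultures was measured with test compound present. ID50 is the concentration reducing dThd incorporation into DNA by 50%.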

[8] = Minimum Cytotoxic concentration in primary rabbit kidney (PRK); format: tissue-based, Oryctolagus cuniculus; settings: primary rabbit kidney (PRK) cells
Summary of the method: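 Primary rabbit kidney cell cultures, the same cells used for the virus cytopathogenicity assays, were exposed to the compound. Cytotoxicity was read as the lowest concentration causing a microscopically visible change in cell morphology.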

[9] = Concentration required to reduce virus HSV-2G induced cytogenicity in primary rabbit kidney (PRK); format: functional; settings: Oryctolagus cuniculus; read-out: ID50 (the source's name)
[10] = Ratio of ID50 for [Me-H]dThd to ID50 for [1,2-H]dUrd; format: functional
Summary of the method: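 The ratio is the ID50 for [Me-3H]dThd incorporation divided by the ID50 for [1',2'-3H]dUrd incorporation into PRK cell DNA. Each ID50 is the concentration giving 50% reduction of incorporation. The ratio is treated as a parameter for selective in vivo thymidylate synthetase inhibition.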

[11] = Concentration required to reduce vaccinia virus induced cytogenicity in primary rabbit kidney (PRK); format: functional; settings: Oryctolagus cuniculus; read-out: ID50 (the source's name)
[12] = Concentration required to reduce HSV-1 F virus induced cytogenicity in primary rabbit kidney (PRK); Range is 1-2; format: functional; settings: Oryctolagus cuniculus; read-out: ID50 (the source's name)
[13] = Concentration required to reduce HSV-1 KOS virus induced cytogenicity in primary rabbit kidney (PRK); Range is 1-2; format: functional; settings: Oryctolagus cuniculus; read-out: ID50 (the source's name)
[14] = Concentration required to reduce HSV-2 Lyons virus induced cytogenicity in primary rabbit kidney (PRK); Range is 2-4; format: functional; settings: Oryctolagus cuniculus; read-out: ID50 (the source's name)
[15] = Concentration required to reduce HV2 196 virus induced cytogenicity in primary rabbit kidney (PRK); Range is 1-4; format: functional; settings: Oryctolagus cuniculus; read-out: ID50 (the source's name)
[16] = Concentration required to reduce vaccinia virus induced cytogenicity in primary rabbit kidney (PRK); Range is 0.1-0.2; format: functional; settings: Oryctolagus cuniculus; read-out: ID50 (the source's name)
[17] = Concentration required to reduce virus HSV-2G induced cytogenicity in primary rabbit kidney (PRK); Range is 1-2; format: functional; settings: Oryctolagus cuniculus; read-out: ID50 (the source's name)
[18] = Concentration required to reduce [1,2-H]dUrd incorporation into DNA in n primary rabbit kidney (PRK); format: functional; settings: Oryctolagus cuniculus; read-out: ID50 (the source's name); summary of the method: as §1

Compound | IC50 [1] [µg/mL] | IC50 [2] [µg/mL] | IC50 [3] [µg/mL] | IC50 [4] [µg/mL] | IC50 [5] [µg/mL] | IC50 [6] [µg/mL] | IC50 [7] [µg/mL] | MCC [8] [µg/mL] | IC50 [9] [µg/mL] | Ratio [10] | IC50 [11] [µg/mL] | IC50 [12] [µg/mL] | IC50 [13] [µg/mL] | IC50 [14] [µg/mL] | IC50 [15] [µg/mL] | IC50 [16] [µg/mL] | IC50 [17] [µg/mL] | IC50 [18] [µg/mL]
O=c1[nH]c(=O)n([C@H]2C[C@H](O)[C@@H](CO)O2)cc1/C=N/O | 1 (≈ 3.69 µM) | 0.7 (≈ 2.58 µM) | 0.7 (≈ 2.58 µM) | 20 (≈ 73.7 µM) | 20 (≈ 73.7 µM) | 7.5 (≈ 27.7 µM) | 300 (≈ 1110 µM) | 100 | 7 (≈ 25.8 µM) | 40 | 10 (≈ 36.9 µM) |  |  |  |  |  |  | 
O=Cc1cn([C@H]2C[C@H](O)[C@@H](CO)O2)c(=O)[nH]c1=O |  |  | 0.7 (≈ 2.73 µM) |  |  | 0.2 (≈ 0.781 µM) | 75 (≈ 293 µM) | 4 |  | 375 |  | 1 (≈ 3.9 µM) | 1 (≈ 3.9 µM) | 2 (≈ 7.81 µM) | 1 (≈ 3.9 µM) | 0.1 (≈ 0.39 µM) | 1 (≈ 3.9 µM) | 
O=c1[nH]c(=O)n([C@H]2C[C@H](O)[C@@H](CO)O2)cc1C1SCCS1 | 150 (≈ 451 µM) | 300 (≈ 903 µM) | 300 (≈ 903 µM) | > 400 | 300 (≈ 903 µM) |  | 100 (≈ 301 µM) | > 400 | 200 (≈ 602 µM) | 1 | 200 (≈ 602 µM) |  |  |  |  |  |  | 100 (≈ 301 µM)
